As usually defined, the viability is a read-out of living cells in per cent, often relative to untreated cells. High values mean less harm to the cells, low ones more harm to the cells.

One data set deals with E6–E6AP interaction (Human papillomavirus type 16, UniProt P03126). The data set can be described thus: ELISA-based E6–E6AP association assay. The format is binding, HPV16. The settings on record: E6M-GST / MBP-E6AP association.
Another data set has as its system E6M. The data set can be described thus: Fluorescent E6 thermal stability assay. Type of data set: binding, HPV16. Conditions: E6M melting curve 20-80 °C, 4 µM E6M, 10 µM compound. The essentials: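 Full-length untagged E6M: bacterially expressed 6xHis-SUMO fusion, SUMO-protease cleaved, SUMO removed on Ni-NTA. E6M mixed in buffer with SYPRO orange and test compound in DMSO, or DMSO control. Controls: protein only, compound only. Heated 20–80 °C in a real-time PCR instrument; fluorescence at 580 nm (dye bound to protein) read against temperature. Run in replicate.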

A further data set deals with SiHa (HPV16 integrated). The experiment in a line: p53 level Western blot in SiHa cells. The format is cell-based, human. The settings on record: 48 h, compound 1–10 μM. The essentials:
(§1)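 Cells plated, then dosed next day with increasing concentrations of test compound in DMSO, or DMSO control, for 48 h. HCT116 (colon, wild-type p53) got the same concentrations as SiHa/HeLa. Cells washed twice, lysed in RIPA buffer with protease inhibitors, and protein normalised by BCA. Lysates run on SDS-PAGE, transferred to PVDF and probed with anti-p53 antibody.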

The subject of the next data set is HeLa (HPV18 integrated). The experiment in a line: p53 level Western blot in HeLa cells. The settings on record: 48 h, compound 1–10 μM. Type of data set: cell-based, human. The method, boiled down:
as §1
On the technique in general: A western blot detects proteins with antibodies after separation by electrophoresis.

Data set [1] has as its system HCT116 cells. The experiment in a line: p53 level Western blot in HCT116 cells. Type of data set: cell-based, human. The essentials:
as §1

The test system of data set [2] is HCT116 cells. The experiment in a line: MTS cytotoxicity assay in HCT116 cells. Conditions: HCT116, 48 h, all concentrations tested 1.6–25 μM. Type of data set: cell-based, human. (In general: Tetrazolium assays rely on reduction of a dye to a coloured formazan, in cell work by metabolically active cells.)
A short description of data set [3]: Resazurin cell viability, PA-1/E6 cells. Type of data set: cell-based, human. The settings on record: human, PA-1/E6 cells (PA-1 cells stably transfected with E6). The essentials:
(§2)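 Cells plated on day 1; test compound in DMSO, or DMSO, added on day 2. Puromycin as control. Flavonoid compounds and puromycin incubated 24 h. Resazurin then added to 5 μM final for 1 h; resorufin fluorescence read at 590 nm as a surrogate for viability. Cells: HCT116, parental PA-1 (human ovarian teratocarcinoma) or PA-1 stably transfected with HPV16 E6.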
Background: Resazurin is reduced to fluorescent resorufin, in cell work by metabolically active cells.

Data set [4] relates to PA-1/E6 cells. The experiment in a line: Resazurin cell viability, PA-1/E6 cells. The format is cell-based, human. The settings on record: PA-1/E6, 24 h. The method, boiled down:
as §2

Data set [5] has as its system PA-1/E6 cells. The data set can be described thus: p53 level Western blot in PA-1/E6 cells. The format is cell-based, human. The settings on record: PA-1/E6, Western blot of remaining cells after treatment. The essentials:
(§3)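 PA-1 and PA-1/HPV16 E6 cells treated with test compound at the same concentrations used for the resazurin viability test. Remaining cells washed, lysed in RIPA buffer with protease inhibitors and protein normalised by BCA. Lysates resolved by SDS-PAGE, transferred to PVDF and immunoblotted for p53.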

The next data set concerns PA-1 cells. The experiment in a line: p53 level Western blot in PA-1 cells. Type of data set: cell-based, human. The settings on record: PA-1, Western blot of remaining cells after treatment. The method, boiled down: as §3
The subject of another data set is HeLa cells. The experiment in a line: Cell proliferation in HeLa cells. The format is cell-based, human. Conditions: data not shown.
The next data set concerns SiHa cells. The experiment in a line: Cell proliferation in SiHa cells. The format is cell-based, human. The settings on record: data not shown.
The subject of the next data set is PA-1 parental cells. The data set can be described thus: Resazurin cell viability, PA-1 parental cells. The settings on record: 24 h. The format is cell-based, human. The method, boiled down:
as §2

In data set [6] the test system is HCT116 cells. The data set can be described thus: Resazurin cell viability, HCT116 cells. Type of data set: cell-based, human. Conditions: HCT116, 24 h. The essentials: as §2
Data set [7] has as its system HPV-positive cell lines. The settings on record: HPV-positive cell lines ref 33; cited from earlier work.
The subject of data set [8] is HPV-positive cell lines. Conditions: cited from earlier work.
Setting [9] is: HCT116, same concentrations as viability test (Figure 6B).

Sequence of E6–E6AP interaction (P03126 whole entry, the tested form may be a part): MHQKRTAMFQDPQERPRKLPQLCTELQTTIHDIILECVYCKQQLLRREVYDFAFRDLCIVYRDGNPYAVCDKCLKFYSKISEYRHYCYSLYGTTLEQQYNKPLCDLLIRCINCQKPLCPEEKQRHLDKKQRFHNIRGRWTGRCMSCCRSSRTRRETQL
Sequence of E6–E6AP interaction (Q05086 363-440, further chain): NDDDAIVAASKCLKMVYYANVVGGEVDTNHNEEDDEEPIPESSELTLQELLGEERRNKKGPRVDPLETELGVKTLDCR

On to `O=c1c(O)c(-c2ccc(O)c(O)c2)oc2c(O)c(O)cc(O)c12` [Gossypetin], for which the “ELISA IC50 (stated in words)” value at E6–E6AP interaction is “sub-micromolar”. For the same molecule, the “Thermal Stability” value in the data set on E6M is given as “stabilizes E6M”. In addition, the p53 levels entry was “significant increase in p53 levels” with SiHa (HPV16 integrated); “significant increase in p53 levels” in the data set with HeLa (HPV18 integrated); “unchanged” with HCT116 cells [1] (setting [9]); “concentration dependent increase” with PA-1/E6 cells [5]; “unchanged” in the data set with PA-1 cells. In addition, the “Toxicity (MTS)” value with HCT116 cells [2] is on record as “not toxic”. Besides, the viability at 24 h in data set [3] is over 50%. Besides, the “Cell viability (resazurin)” value in the data set with PA-1/E6 cells [4] is reported as “sensitive”. Also, the “Inhibition of cell proliferation” value in the data set with HeLa cells and with SiHa cells was “did not observe an inhibition of cell proliferation” throughout.

Consider `COc1ccc(C[C@H](N)C(=O)N[C@H]2[C@@H](O)[C@H](n3cnc4c(N(C)C)ncnc43)O[C@@H]2CO)cc1` [Puromycin, reference compound], for which the “Cell viability (resazurin)” value in the data set with PA-1/E6 cells [4], in the data set with PA-1 parental cells and in the data set with HCT116 cells [6] was “equally cytotoxic” throughout.

With `O=c1cc(-c2ccccc2)oc2cc(O)c(O)c(O)c12` [baicalein], the “ELISA IC50 (stated in words)” value on E6–E6AP interaction is “sub-micromolar”. Moreover, the values for the p53 levels result with HCT116 cells [1] (setting [9]), in the data set on PA-1/E6 cells [5] and in the data set on PA-1 cells were “unchanged”, “concentration dependent increase” and “unchanged”, respectively. The viability at 24 h in data set [3] was over 50%. Besides, the “Cell viability (resazurin)” value with PA-1/E6 cells [4] was “sensitive”. Also, the “Inhibition of cell proliferation” value in the data set on HeLa cells and in the data set with SiHa cells was “did not observe an inhibition of cell proliferation” in each case.

Regarding `CC[n+]1c(-c2ccccc2)c2cc(N)ccc2c2ccc(N)cc21` [ethidium bromide, Ethidium bromide, reference compound], the p53 levels entry with HCT116 cells [1] (HCT116 (HPV-negative, wild-type p53), 48 h, Western blot) is “effectively stabilized p53”.

As for `O=c1cc(-c2ccc(O)c(O)c2)oc2cc(O)cc(O)c12` [luteolin], in the data set with HPV-positive cell lines [7], the “p53 and p21Cip1/Waf1 protein” value is “increase in p53 and p21^Cip1/Waf1 protein”. In addition, the “Viability of HPV-positive cell lines” value in the data set on HPV-positive cell lines [8] is reported as “decreased viability”.

These data come from article PMC4145632 (ACS Chemical Biology, 2014).
